Compound activity (PubChem)
Shown are actives, neighbours in structure and some others; about 1.2% of the full set was active somewhere.
pCIP destab = lowers stability of the mouse p/CIP coactivator protein. Q05BA5. F442A p/CIP-EGFP cells, EGFP fluorescence, 16 h. decrease of EGFP signal, % at 10 µM. actives 0.01% (n = 290,000);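 active means EGFP signal decrease of at least 30% at 10 µM or well 3 SD below plate mean, unless failing retest; inactive means the rest, including hits failing retest or dose response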
Hep lipid drop = hepatic lipid droplet formation modulation. AML12 mouse hepatocytes, oleate lipid droplets, BODIPY imaging. inhibition, % at 6.5 µM. actives 0.4% (n = 240,000);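 active means lipid droplet intensity inhibited by at least 50%, with more than 500 cells counted; inconclusive means wells with under 300 cells, treated as cytotoxic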
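Assay system: AML12 mouse liver cells | Compound: 6.5 µM single-point dosing | Schedule: Overnight exposure | Technique: Fluorescence imaging, 20x objective, two fields per well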
proCasp3 act = activators of human procaspase-3; recombinant procaspase-3 D3A, Ac-DEVD-pNA absorbance 405 nm; actives 0.11% (n = 330,000); activation, % at 8.5 µM; AID 463141;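 active means activation above the mean of all tested compounds plus 3 SD, cut at about 21% in these data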;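 further: 0% = DMSO alone and 100% = DMSO wells spiked with extra 5 µM PC-3 D3A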
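System: Procaspase-3 D3A mutant. Medium: Zinc-free 300 mM NaCl, 50 mM HEPES, 0.01% Triton X-100. Schedule: 1 h preincubation plus 2 h reaction at 25 °C. Measured by: 405 nm absorbance of p-nitroaniline, reads at 0 and 120 min. Read-out: percent activation relative to control range.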
FXN GAA850 act = frataxin GAA850 promoter activation; HEK293 lucGAA850 FXN promoter luciferase reporter, 24 h; percent of 10 µM SAHA response; AID 540364; activation, % at 6 µM; actives 0.56% (n = 360,000);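 active means activation above the average of all compounds screened plus 3 SD, cutoff fixed separately per campaign, cut at about 7.5% in these data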;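 further: 0% = DMSO wells and 100% = 10 µM SAHA wells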
proCasp7 act = counter-screen for procaspase-3 activators: activators of human procaspase-7; P55210; recombinant procaspase-7, Ac-DEVD-pNA absorbance 405 nm; D23A/D198A/D206A triple mutant, cannot self-cleave; scale: DMSO 0, 5 µM enzyme 100; activation, % at 8.5 µM; actives 0.093% (n = 330,000);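 active means percent activation above the screen-wide mean plus 3 SD, cut at about 25% in these data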
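Detection: p-Nitroaniline absorbance at 405 nm, read at 0 and 120 min; system: Uncleavable procaspase-7 mutant enzyme; evaluation: % activation from two-timepoint absorbance difference, scaled to controls; times: 1 h enzyme–compound preincubation and 2 h substrate reaction, both 25 °C; buffer or medium: Zinc-free HEPES pH 7.4 with 300 mM NaCl, 0.01% Triton X-100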
Rce1 inhib = inhibitors of yeast Ras-converting enzyme. Q03530. yeast membranes, quenched prenylated peptide cleavage fluorescence. calls only. actives 0.27% (n = 290,000);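 active means fall in fluorescence gain of 50% or more versus controls, with final raw signal at or below 3038400; inconclusive means same 50% fall but final raw signal above 3038400; inactive means fall in fluorescence gain under 50%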;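 further: plate controls were neutral control wells for no effect and wells lacking membranes for full effect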
Starred values were filed as active, the others as inactive; i = inactive; ? = inconclusive; nt = no result given; + = active, no number.

SMILES	pCIP destab	Hep lipid drop	proCasp3 act	FXN GAA850 act	proCasp7 act	Rce1 inhib
S=C1NCN(Cc2cccnc2)CN1	6	4	-1	0	3	i
CCOC(=O)Cc1nnc(NC(=O)CSc2nnc3c4ccccc4n(C(C)C)c3n2)s1	-1	-36	-6	2	-3	i
c1ccc(C[n+]2cccc3c4ccccc4ccc32)cc1	-22	nt	1	-3	-6	+
CC(=O)c1c(C)[nH]c(C(=O)OCc2ccc(Br)cc2)c1C	-15	-2	7	7	-3	+
COc1cc2c(cc1OC)C(CCc1ccccc1)=NCC2	-5	7	1	-1	1	+
Clc1ccc2nc(CSc3nncn3-c3ccccc3)cn2c1	-6	nt	2	1	9	i
Cc1ccc(C(=O)COc2nc(C)cc(C)c2C#N)cc1	-8	nt	4	-1	-10	i
Cc1ccc(C)c(NC(=S)c2ccc3ccccc3n2)c1	-6	56*	15	5	1	i
COc1cccc(/C=N/NC(=O)c2nnn(-c3nonc3N)c2C(C)C)c1OCc1ccc(F)cc1	-15	-62	7	-3	4	+
COc1ccc(-c2cc(C(F)(F)F)nc(SCC(N)=O)n2)cc1	1	1	-7	1	-1	i
CCOc1ccc(-c2nc(CCl)cs2)cc1OC	-2	-15	-1	0	5	+
CCCCCn1c(=O)c(-c2nc3ccccc3[nH]2)c(O)c2ccccc21	4	19	3	4	-6	+
CCCCc1cc(=O)oc2cc(OCC(=O)N3CCOCC3)ccc12	2	8	1	2	-12	+
COc1ccccc1N1CCN(c2ncc(C(=O)N3CCN(c4cccc(Cl)c4)CC3)c3ccccc23)CC1	-10	-11	-3	2	3	+
Cc1ccc(-c2nc(Nc3ccc(N4CCOCC4)cc3)c3ccccc3n2)cc1	4	28	-9	2	-17	+
COC(=O)c1sc(N2C(=O)C(O)=C(C(=O)c3ccc(C)o3)C2c2ccc([N+](=O)[O-])cc2)nc1C (centres undefined)	0	-62	-12	0	-19	i
CCCCOc1ccc(C(=O)Nn2c(-c3cccs3)nc3ccccc3c2=O)cc1	6	-15	1	-2	-3	+
CCN(CC)C(=O)c1cccc(-c2csc(C(C)(O)c3ccncc3)n2)c1 (centres undefined)	nt	nt	nt	-2	nt	nt
CC1(c2ccncc2)Nc2ccccc2-c2nc3ccccc3n21 (centres undefined)	2	2	1	5	9	+
Cc1ccc([C@H]2C[C@@H](O)[C@H](n3cc(C4CC4)nn3)CN2C(=O)c2cccs2)cc1	nt	nt	nt	-2	nt	nt
Cc1cccc(CNC(=O)C2CCC(=O)N(CCc3cccc(F)c3)C2)n1 (centres undefined)	-1	-12	nt	0	nt	i
CC(C)c1cccc(OCC(=O)Nc2ccc(S(=O)(=O)Nc3ccccn3)cc2)c1	-17	12	2	-1	10	+
COc1ccc(C(C(=O)NC2CCCC2)N(CC2CCCO2)C(=O)Cn2nnc(-c3ccc(C)o3)n2)cc1 (centres undefined)	-12	0	3	0	2	i
COC(=O)C1CCN(C(=O)COC(=O)c2cc(-c3cccs3)nn2-c2ccccc2)CC1	nt	nt	0	0	5	i
COc1ccc(S(=O)(=O)N(CC(=O)N2CCCC2)Cc2ccccc2)cc1	4	nt	7	-1	8	+
SMILES	pCIP destab	Hep lipid drop	proCasp3 act	FXN GAA850 act	proCasp7 act	Rce1 inhib
CC1CCc2c(sc(NC(=O)COC(=O)c3ccccc3NCc3ccco3)c2C#N)C1 (centres undefined)	3	3	3	-2	13	+
COc1ccc(OCC(=O)N/N=C(\C)c2ccc(-n3ccnc3)cc2)cc1	-5	4	3	-1	4	i
CC(=O)OCC(=O)[C@@]12OC3(CCCC3)O[C@@H]1C[C@H]1[C@@H]3CCC4=CC(=O)C=C[C@]4(C)[C@@]3(F)[C@@H](O)C[C@@]12C	0	14	5	0	-4	+
OC[C@@H]1CN(Cc2ccc3c(c2)OCO3)C[C@H](n2cnc3c(NCc4ccncc4)ncnc32)O1	nt	nt	nt	0	nt	nt
NC(=S)N=Nc1c(O)n(Cc2ccc(F)cc2)c2ccccc12	-2	9	1	3	-7	+
COc1ccc(OC)c(-c2nnc3n2N=C(c2ccc(OC)c(OC)c2)CS3)c1	nt	nt	3	1	1	nt
CCO[C@@H]1OC(C(=O)N2CCN(Cc3ccccc3)CC2)=C[C@H](c2ccccc2)[C@H]1CCCO	-11	-30	2	0	-1	+
Cc1nn(CCC(=O)O)c2nc(-c3cccnc3)cc(C(F)(F)F)c12	3	nt	0	1	4	+
Cc1nn(-c2ccccc2)c2nc(N)c(C(N)=O)cc12	9	0	-8	2	-7	+
CC(C)c1c(C(=O)N/N=C/c2ccsc2)nnn1-c1nonc1N	-6	-1	-3	0	-6	+
CCNC(=O)C1CCCN(C(=O)Cc2cccs2)CC1 (centres undefined)	nt	nt	nt	0	nt	nt
COc1ccc(OC2(C)CCN(Cc3ccc(-c4ccccc4)o3)C2)cc1 (centres undefined)	nt	nt	nt	2	nt	nt
COc1ccc(-c2cc(C(F)(F)F)nc(SCC(=O)NCc3cnn(C)c3C)n2)cc1OC	-25	-21	-7	-2	4	+
Cc1c(C(=O)Nc2ccccc2)cn2c(nc3ccccc32)c1C#N	-6	-2	-10	1	-14	i
O=C(O)CCc1nc2cc(C(F)(F)F)ccc2n(Cc2ccccc2)c1=O	-5	-3	-1	0	-2	+
COc1cc(NS(=O)(=O)c2c(C(=O)N3CCOCC3)c(C)n(C)c2C)cc(OC)c1OC	7	22	5	0	-1	i
CCOC(=O)N1CCN(C(=O)CSCC(=O)Nc2nc(-c3ccc(OC)cc3)cs2)CC1	-4	16	3	0	5	i
C/C(CC(=O)NCc1ccco1)=N\NC(=O)c1ccc([N+](=O)[O-])cc1Cl	-4	-9	0	0	3	+
CCc1ccccc1NC(=O)CCC(=O)N1CCN(C(C)=O)CC1	nt	nt	nt	3	nt	nt
C/C(Cl)=C\Cn1c(O)c(N=NC(N)=S)c2cc(Br)ccc21	-4	-1	-6	1	-24	+
